Values after ≈ are worked out from the molar mass of the structure shown.
Legend:
Enterococcus faecalis [1] = assay: Antimicrobial activity against Enterococcus faecalis ATCC 49532 after 24 hrs by Kirby-Bauer agar diffusion assay; type: functional
How it was run: (§1)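 Modified Kirby-Bauer well diffusion. Overnight LB cultures (18–24 h) were standardized in 0.9% saline to 0.5 McFarland and mixed into melted MHII agar at 47–50 °C, giving ~5×10³ CFU/mL. 9 mm wells received 50 µL of 2.0 mM compound in 10:1 MeOH:DMSO. Plates were incubated 24 h at 37 °C, then growth-inhibition zone diameter was measured (mm) by caliper.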

Staphylococcus aureus [2] = assay: Antimicrobial activity against Staphylococcus aureus SG511 assessed after 18 hrs by broth microdilution method; type: functional; details: SG511, 18 h
How it was run: (§2)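 CLSI broth microdilution in cation-adjusted MHII broth. 20 mM DMSO stocks were diluted to 512 µM, then serially 2-fold, giving final 128–0.0625 µM with 5×10⁵ CFU/mL inoculum. Incubated 18 h at 37 °C. MIC90 was the lowest concentration giving 90% inhibition by visual turbidity versus DMSO wells. Run in triplicate.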

HeLa = assay: Cytotoxicity against human HeLa cells; type: cell-based
Enterococcus faecalis [3] = assay: Antimicrobial activity against Enterococcus faecalis ATCC 49532 assessed after 18 hrs by broth microdilution method; type: functional; details: ATCC 49532, 18 h; how it was run: as §2
PC-3 = assay: Cytotoxicity against human PC3 cells; type: cell-based
MCF7 = assay: Cytotoxicity against human MCF7 cells; type: cell-based
Micrococcus luteus [4] = assay: Antimicrobial activity against Micrococcus luteus ATCC 10240 assessed after 18 hrs by broth microdilution method; type: functional; details: ATCC 10240, 18 h; how it was run: as §2
Staphylococcus aureus [5] = assay: Antimicrobial activity against Staphylococcus aureus SG511 after 24 hrs by Kirby-Bauer agar diffusion assay; type: functional; how it was run: as §1
Micrococcus luteus [6] = assay: Antimicrobial activity against Micrococcus luteus ATCC 10240 after 24 hrs by Kirby-Bauer agar diffusion assay; type: functional; how it was run: as §1

| Compound | diameter of the inhibition zone (DIZ) (Enterococcus faecalis [1]) [mm] | MIC90 (Staphylococcus aureus [2]) [µM] | Activity (HeLa) | MIC90 (Enterococcus faecalis [3]) [µM] | Activity (PC-3) | Activity (MCF7) | MIC90 (Micrococcus luteus [4]) [µM] | diameter of the inhibition zone (DIZ) (Staphylococcus aureus [5]) [mm] | diameter of the inhibition zone (DIZ) (Micrococcus luteus [6]) [mm] |
| --- | --- | --- | --- | --- | --- | --- | --- | --- | --- |
| ON(CCc1ccccc1)c1ccccn1 | 15 | > 128 | Non-toxic | > 128 | Non-toxic | Non-toxic | 128 (≈ 27.4 µg/mL) | 0 | 16 |
| C=CCN(O)c1ccccn1 | 12 | > 128 | Non-toxic | > 128 | Non-toxic | Non-toxic | > 128 | 0 | 14 |
| ON(Cc1cccc(Oc2ccccc2)c1)c1ccccn1 | 0 | > 128 | Non-toxic | > 128 | Non-toxic | Non-toxic | > 128 | 13 | 12 |
| ON(Cc1ccc(C(F)(F)F)cc1)c1ccccn1 | 15 | > 128 | Non-toxic | > 128 | Non-toxic | Non-toxic | 128 (≈ 34.3 µg/mL) | 15 | 16 |
| ON(Cc1ccc(OC(F)(F)F)cc1)c1ccccn1 | 15 | > 128 | Non-toxic | > 128 | Non-toxic | Non-toxic | 128 (≈ 36.4 µg/mL) | 14 | 17 |
| CC(=O)ON(Cc1ccccc1)c1ccccn1 | 11 | > 128 | Non-toxic | > 128 | Non-toxic | Non-toxic | 128 (≈ 31 µg/mL) | 12 | 20 |
| ON(Cc1ccccc1)c1cccnc1 | 0 | > 128 | Non-toxic | > 128 | Non-toxic | Non-toxic | ≥ 128 | 16 | 15 |
| ON(Cc1ccccc1)Cc1ccccn1 | 0 | > 128 | Non-toxic | > 128 | Non-toxic | Non-toxic | > 128 | 0 | 0 |
| c1ccc(CNc2ccccn2)cc1 | 0 | > 128 | Non-toxic | > 128 | Non-toxic | Non-toxic | > 128 | 0 | 0 |
| C=C(C)C(CCC(C)=O)N(O)c1ccccn1 (racemic) | 16 | 128 (≈ 30 µg/mL) | Non-toxic | > 128 | Non-toxic | Non-toxic | 16 (≈ 3.75 µg/mL) | 15 | 30 |
| CO[C@H]1C=CCC[C@@H]1N(O)c1ccc(Br)cn1 (racemic) | 20 | ≥ 128 | Non-toxic | > 128 | Non-toxic | Non-toxic | 4 (≈ 1.2 µg/mL) | 18 | 34 |
| C=C(C)C(C)N(O)c1ccccn1 (racemic) | 22 | 128 (≈ 22.8 µg/mL) | Non-toxic | > 128 | Non-toxic | Non-toxic | 8 (≈ 1.43 µg/mL) | 18 | 31 |
| C=C(C)C(C)N(O)c1ccc2ccccc2n1 (racemic) | 13 | 128 (≈ 29.2 µg/mL) | Non-toxic | > 128 | Non-toxic | Non-toxic | 8 (≈ 1.83 µg/mL) | 13 | 31 |
| C=C(C)C(C)N(O)c1cc(C)on1 (racemic) | 13 | > 128 | Non-toxic | > 128 | Non-toxic | Non-toxic | 64 (≈ 11.7 µg/mL) | 0 | 21 |
| C=C(C)C(C)N(O)c1cccc(CC)n1 (racemic) | 22 | > 128 | Non-toxic | > 128 | Non-toxic | Non-toxic | 2 (≈ 0.413 µg/mL) | 11 | 52 |
| C=C(C)C(C)N(O)c1cc(C)ccn1 (racemic) | 22 | 128 (≈ 24.6 µg/mL) | Non-toxic | > 128 | Non-toxic | Non-toxic | 4 (≈ 0.769 µg/mL) | 20 | 29 |
| C=C(C)C(C)N(O)c1ncccc1C (racemic) | 19 | > 128 | Non-toxic | > 128 | Non-toxic | Non-toxic | 16 (≈ 3.08 µg/mL) | 10 | 25 |
| C=C(C)C(C)N(O)c1ccc(Cl)cn1 (racemic) | 21 | 128 (≈ 27.2 µg/mL) | Non-toxic | ≥ 128 | Non-toxic | Non-toxic | 2 (≈ 0.425 µg/mL) | 18 | 40 |
| C=C(C)C(C)N(O)c1ccc(Br)cn1 (racemic) | 19 | > 128 | Non-toxic | > 128 | Non-toxic | Non-toxic | 4 (≈ 1.03 µg/mL) | 17 | 35 |
| C=C(C)C(C)N(O)c1ccc(I)cn1 (racemic) | 19 | > 128 | Non-toxic | > 128 | Non-toxic | Non-toxic | 2 (≈ 0.608 µg/mL) | 12 | 38 |
| C=C(C)C(C)N(O)c1ncc(Cl)cc1Cl (racemic) | 14 | > 128 | Non-toxic | > 128 | Non-toxic | Non-toxic | 16 (≈ 3.95 µg/mL) | 0 | 27 |
| C=C(C)C(C)N(O)c1ccc(Br)c(C)n1 (racemic) | 12 | > 128 | Non-toxic | > 128 | Non-toxic | Non-toxic | 4 (≈ 1.08 µg/mL) | 13 | 35 |
| C=C(C)C(C)N(O)c1ncc(C(F)(F)F)cc1Cl (racemic) | 13 | > 128 | Non-toxic | > 128 | Non-toxic | Non-toxic | 128 (≈ 35.9 µg/mL) | 0 | 15 |
| CO[C@H]1C=CCC[C@@H]1Nc1ccc(Br)cn1 (racemic) | 0 | > 128 | Non-toxic | > 128 | Non-toxic | Non-toxic | > 128 | 0 | 0 |
| CO[C@H]1C=CCC[C@@H]1N(OC(C)=O)c1ccc(Br)cn1 (racemic) | 0 | > 128 | Non-toxic | > 128 | Non-toxic | Non-toxic | 32 (≈ 10.9 µg/mL) | 0 | 22 |
| C=C(C)C(CC/C(C)=C/CO)N(O)c1cccc(CC)n1 (racemic) | 19 | > 128 | Non-toxic | > 128 | Non-toxic | Non-toxic | 2 (≈ 0.581 µg/mL) | 18 | 31 |

— ChEMBL document CHEMBL1914331, “N-O chemistry for antibiotics: discovery of N-alkyl-N-(pyridin-2-yl)hydroxylamine scaffolds as selective antibacterial agents using nitroso Diels-Alder and ene chemistry” (J Med Chem, 2011)
